{"source": "ChEMBL document CHEMBL2150903", "about": "“Synthesis and screening of novel vitamin E derivatives for anticancer functions” (Eur J Med Chem, 2012)", "assay_type_in_all_cases": "functional, cell-based", "key": {"[1]": {"system": "MDA-MB-231", "test": "Induction of apoptosis in human MDA-MB-231 cells assessed as PARP cleavage at 20 uM after 15 hrs by Western blot analysis", "outline": "(§1)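 Cells grown in MEM with 10% FBS, glutamine, penicillin/streptomycin, non-essential amino acids and 2× MEM vitamins; serum cut to 2% for treatment. Compounds dissolved in DMSO (40 mM stock); DMSO vehicle control. Treatment 15 h, then Western blot of whole-cell extracts for PARP cleavage. Primary antibody in 0.1% BSA/TBST overnight at 4 °C, then HRP-conjugated secondary. Two separate experiments.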"}, "[2]": {"system": "MCF7", "test": "Induction of apoptosis in human MCF7 cells assessed as PARP cleavage at 20 uM after 15 hrs by Western blot analysis", "outline": "as §1"}, "[3]": {"organism": "Mus musculus", "test": "Induction of apoptosis in mouse 66cl-4GFP cells assessed as PARP cleavage at 20 uM after 15 hrs by Western blot analysis", "outline": "as §1"}, "[4]": {"system": "MDA-MB-231", "test": "Induction of apoptosis in human MDA-MB-231 cells at 20 and 40 uM by […]"}, "[5]": {"system": "MCF7", "test": "Induction of apoptosis in human MCF7 cells at 20 uM by AnnexinV/PI/FITC-based flow cytometric analysis"}, "[6]": {"system": "MDA-MB-231", "test": "Induction of apoptosis in human MDA-MB-231 cells by AnnexinV/PI/FITC-based flow cytometric analysis"}, "[7]": {"system": "MCF7", "test": "Induction of apoptosis in human MCF7 cells at 40 uM by AnnexinV/PI/FITC-based flow cytometric analysis"}, "[8]": {"system": "MCF7", "test": "Induction of apoptosis in human MCF7 cells by AnnexinV/PI/FITC-based flow cytometric analysis"}}, "note": "Activity calls are given as the source filed them. The calls are words filed in the database; no cut-off is given here."}
{"compound": "CC(C)CCC[C@@H](C)CCC[C@@H](C)CCC[C@]1(C)CCc2cc(O)c(F)cc2O1", "values": [{"measurement": "Activity", "setting": "[1]", "value": "inactive"}, {"measurement": "Activity", "setting": "[2]", "value": "inactive"}, {"measurement": "Activity", "setting": "[3]", "value": "inactive"}]}
{"compound": "Cc1c(C)c2c(c(C)c1OCC(=O)O)CC[C@@](C)(COCCC(C)CCCC(C)CCCC(C)C)O2", "note": "(mixture of isomers)", "values": [{"measurement": "Activity", "setting": "[4]", "value": "Active"}, {"measurement": "Activity", "setting": "[1]", "value": "Active"}, {"measurement": "Activity", "setting": "[5]", "value": "Active"}, {"measurement": "Activity", "setting": "[2]", "value": "Active"}, {"measurement": "EC50", "setting": "[6]", "value": 18, "unit": "µM"}, {"measurement": "Activity", "setting": "[7]", "value": "Active"}, {"measurement": "EC50", "setting": "[8]", "value": 21, "unit": "µM"}, {"measurement": "Activity", "setting": "[3]", "value": "Active"}]}
{"compound": "Cc1c(C)c2c(c(C)c1OCC(=O)O)CC[C@](C)(COCCC(C)CCCC(C)CCCC(C)C)O2", "note": "(mixture of isomers)", "values": [{"measurement": "Activity", "setting": "[4]", "value": "Active"}, {"measurement": "Activity", "setting": "[1]", "value": "Active"}, {"measurement": "Activity", "setting": "[2]", "value": "Active"}, {"measurement": "EC50", "setting": "[6]", "value": 16, "unit": "µM"}, {"measurement": "Activity", "setting": "[7]", "value": "Active"}, {"measurement": "EC50", "setting": "[8]", "value": 29, "unit": "µM"}, {"measurement": "Activity", "setting": "[3]", "value": "Active"}]}
{"compound": "CC(C)CCCC(C)CCCC(C)CCCC1(C)CCc2cc(OCC(=O)O)c(F)cc2O1", "note": "(racemic)", "values": [{"measurement": "Activity", "setting": "[2]", "value": "Active"}, {"measurement": "EC50", "setting": "[6]", "value": 34, "unit": "µM"}, {"measurement": "EC50", "setting": "[8]", "value": 60, "unit": "µM"}, {"measurement": "Activity", "setting": "[3]", "value": "Active"}]}
{"compound": "CC(C)CCCC(C)CCCC(C)CCOCC1(C)CCc2cc(OCC(=O)O)c(F)cc2O1", "note": "(racemic)", "values": [{"measurement": "Activity", "setting": "[4]", "value": "Active"}, {"measurement": "Activity", "setting": "[1]", "value": "Active"}, {"measurement": "Activity", "setting": "[2]", "value": "Active"}, {"measurement": "EC50", "setting": "[6]", "value": 27, "unit": "µM"}, {"measurement": "Activity", "setting": "[7]", "value": "Active"}, {"measurement": "EC50", "setting": "[8]", "value": 35, "unit": "µM"}, {"measurement": "Activity", "setting": "[3]", "value": "Active"}]}
{"compound": "CC(C)CCCC(C)CCCC(C)CCOCC1(C)CCc2cc(O)c(F)cc2O1", "note": "(racemic)", "values": [{"measurement": "Activity", "setting": "[2]", "value": "Active"}]}
{"compound": "Cc1c(C)c2c(c(C)c1OCC(=O)O)CC[C@@](C)(CCC[C@H](C)CCC[C@H](C)CCCC(C)C)O2", "note": "[.ALPHA.-TOCOPHERYLOXYACETIC ACID]", "values": [{"measurement": "Activity", "setting": "[4]", "value": "Active"}, {"measurement": "Activity", "setting": "[1]", "value": "Active"}, {"measurement": "Activity", "setting": "[5]", "value": "Active"}, {"measurement": "Activity", "setting": "[2]", "value": "Active"}, {"measurement": "EC50", "setting": "[6]", "value": 35, "unit": "µM"}, {"measurement": "Activity", "setting": "[7]", "value": "Active"}, {"measurement": "EC50", "setting": "[8]", "value": 51, "unit": "µM"}, {"measurement": "Activity", "setting": "[3]", "value": "Active"}]}
